# Source: publication PMC9398166 (Molecular Cancer Therapeutics, 2021)
# Key:
# [1] = Free; type: in vivo, mice; conditions: SCID/beige, mouse, plasma, oral, 5 mg/kg
# [2] = patients; ref FDA label; cited from earlier work
# [3] = ref FDA label; cited from earlier work
# [4] = tested on: ALK(G1202R); conditions: cited from earlier work
# [5] = Pharmacokinetic/pharmacodynamic analysis of phospho-ALK; type: in vivo, mice; conditions: SCID/beige, mouse, plasma, oral
# [6] = biological target: EML4-ALK G1202R/L1196M fusion phosphorylation (Homo sapiens, UniProt Q9HC35+Q9UM73, G1202R/L1196M); test: as above; type: in vivo, mice; conditions: mouse, read-out: phosphorylation inhibition of EML4-ALK G1202R/L1196M fusion
# [7] = Pharmacokinetics and brain distribution after repeat oral administration; type: in vivo; conditions: male Sprague Dawley rats; single oral administration
# In short: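 Male Sprague Dawley rats received 10 mg/kg orally once daily for 7 consecutive days. Plasma concentration profiles were determined on days 1 and 7. On day 7, terminal samples of plasma, cerebrospinal fluid and brain tissue were collected 1, 4 and 24 h postdose and analyzed by LC/MS-MS. Brain tissue levels were compared with plasma levels.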
concentration at 12 h [1] [nM],concentration at 2 h [5] [nM],inhibition at 0.0195 µM [6] [%],absorption [7],elimination half-life [7],SMILES,AUC0–24h [2] [ng·h/mL],Cave unbound exposure [2],plasma protein binding [3] [%],unbound exposure necessary for maximum antitumor efficacy ([4]; preclinical ALK(G1202R) xenograft model) [nmol/L],"EC90 ([4]; read-out: EC90 unbound exposure for inhibition of ALK(G1202R) phosphorylation, preclinical xenograft model) [nM]"
358,,,,,"C[C@H]1Oc2cc(cnc2N)-c2c(nn(C)c2C#N)CN(C)C(=O)c2ccc(F)cc21 [Lorlatinib, lorlatinib]",5650,approximately 155 nmol/L,66,[…],[…]
,19.5,> 90,rapid absorption,long elimination half-life,"CC1(C)COc2ccc(F)cc2CN2c3nc4c(cnn4cc3OC[C@H]2C(F)F)C(=O)N1 [TPX-0131, (4S)-4-(difluoromethyl)-8-fluoro-13,13-dimethyl-3,4,13,14-tetrahydro-6H-18,1-(metheno)[1,4]oxazino[3,4-i]pyrazolo[4,3-f][1,4,8,10]benzoxatriazacyclotridecin-15(12H)-one]",,,,,
